An excerpt weighted towards active compounds, which were near 1.8% of everything screened.
CHRM5 PAM: potentiates acetylcholine response at human M5 receptor; CHO-K1 hM5, Fluo-8 calcium, ACh EC20 PAM; 0% = ACh EC20, 100% = ACh EC100; activation, % at 3 µM; AID 624038; 360,000 compounds, 0.3% hits; P08912;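 active = activation above the run cutoff, the mean activation of all test compounds plus 3 SD, cut at about 18% in these data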
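Probe or stimulus: acetylcholine, EC20 level; Assay system: human M5 receptor in CHO-K1 cells; Schedule: compound preincubation 140 s before EC20 acetylcholine addition; Technique: intracellular calcium via Fluo-8 fluorescence; Dosing: single-point, 3 µM nominal; Read-out basis: percent activation from peak-over-basal fluorescence ratio, scaled EC20-to-EC100 acetylcholine; Repeats: one well per compound, no replicates.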
CHRM4 agonist: CHRM4 agonism in calcium assay. 360,000 compounds, 0.14% hits. P08173. CHO-K1 hM4/Gqi5, Fluo-8 calcium fluorescence; vehicle 0%, full acetylcholine response 100%. activation, % at 3 µM;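 active = activation above the run mean over all test wells plus 3 SD, cut at about 32% in these data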;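 also: peak over basal fluorescence ratio per well then scaled between controls; 0% = DMSO wells and 100% = acetylcholine at EC100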
Target sequence (P08173 whole entry, looked up): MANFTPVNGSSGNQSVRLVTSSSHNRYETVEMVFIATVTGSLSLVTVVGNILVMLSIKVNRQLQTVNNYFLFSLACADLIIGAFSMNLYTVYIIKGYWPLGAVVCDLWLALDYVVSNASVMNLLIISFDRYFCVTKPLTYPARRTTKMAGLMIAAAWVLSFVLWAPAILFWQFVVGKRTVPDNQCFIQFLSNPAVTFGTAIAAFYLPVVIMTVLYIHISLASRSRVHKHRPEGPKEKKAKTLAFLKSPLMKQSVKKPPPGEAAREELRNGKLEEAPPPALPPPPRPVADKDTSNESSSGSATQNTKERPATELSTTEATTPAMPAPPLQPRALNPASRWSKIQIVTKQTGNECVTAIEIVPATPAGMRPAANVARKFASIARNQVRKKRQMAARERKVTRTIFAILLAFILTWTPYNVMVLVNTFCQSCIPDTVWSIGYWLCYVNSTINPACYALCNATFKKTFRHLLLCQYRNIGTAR
M4 antag: blocks acetylcholine activation of human M4 receptor; CHO-hM4 cells, ACh EC80, Fluo-8 calcium fluorescence; 360,000 compounds, 0.73% hits; inhibition, % at 3 µM; P08173;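 active = inhibition above its plate's cutoff, the mean inhibition of sample wells plus 3 SD, cut at about 27% in these data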;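 also: 0% = acetylcholine EC80 with DMSO and 100% = DMSO without agonist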
M5 ag: agonists of human muscarinic M5 receptor (CHRM5); P08912; AID 624037; 360,000 compounds, 0.19% hits; activation, % at 3 µM; CHO-K1 hM5 cells, Fluo-8 calcium fluorescence; 0% DMSO wells, 100% maximal acetylcholine response;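 active = activation above the run's mean over test compounds plus 3 SD, cut at about 23% in these data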;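 also: signal is peak over basal fluorescence ratio across the kinetic read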
CHRM5 antagonist: antagonists of human muscarinic M5 receptor (CHRM5). CHO-hM5 cells, Fluo-8 calcium fluorescence, ACh EC80. 360,000 compounds, 0.59% hits. P08912. inhibition, % at 3 µM. AID 624040;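 active = inhibition above a per-plate cutoff, the mean of that plate's test compounds plus 3 SD, cut at about 27% in these data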;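 also: 0% = acetylcholine EC80 with DMSO and 100% = DMSO without agonist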
CHRM4 PAM: positive allosteric modulators of human muscarinic M4 receptor; AID 624126; CHO-K1 hM4/Gqi5, Fluo-8 calcium fluorescence, ACh EC20; 0% = ACh EC20, 100% = maximal ACh; P08173; 360,000 compounds, 0.4% hits; activation, % at 3 µM;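 active = activation above its plate's cutoff, the mean activation of sample wells plus 3 SD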
* hit, by the source's call.

SMILES | CHRM5 PAM | CHRM4 agonist | M4 antag | M5 ag | CHRM5 antagonist | CHRM4 PAM
O=C(CC1(O)CCCCC1)OC1CCCC1 | -1 | 0 | 1 | 1 | 7 | 2
CC(C)(C)C(=O)Nc1ccc(S(=O)(=O)Nc2ccccn2)cc1 | 10 | 3 | -9 | -3 | -9 | 25*
COc1ccc(S(=O)(=O)N2CCC(N3CCN(Cc4ccccc4)CC3)CC2)cc1 | -15 | 1 | 46* | -11 | 45* | -19
O=C(C1=C[C@@H](c2coc3ccccc3c2=O)C[C@@H](OCCCCO)O1)N1CCN(Cc2ccccc2)CC1 | -9 | 9 | -5 | 3 | -2 | -1
CCc1cc(-c2n[nH]c(=S)n2-c2ccccc2C)cs1 | 7 | -3 | -16 | -5 | -1 | 31*
Nc1ncnc2c1ncn2C1CCCC1 | 0 | 0 | -4 | 0 | -4 | 2
[N-]=[N+]=NC(c1ccccc1)C(NC(=O)c1cc(C(F)(F)F)cc(C(F)(F)F)c1)c1ccccc1 (stereo not given) | -17 | 18 | 31* | 0 | 11 | -13
CN1CCN(NC(=O)Nc2cc(Cl)cc(Cl)c2)CC1 | -10 | 12 | 11 | -3 | 44* | -4
COc1ccc(Nc2nc(OC)nc(OC)n2)cc1 | -2 | 1 | 2 | -1 | 5 | 0
COc1ccc(CN(C)C(=O)c2ccc(OCC(=O)Nc3cccc(C(F)(F)F)c3)c(OC)c2)cc1 | -13 | 16 | 31* | 5 | 16 | -12
COc1ccc([N+](=O)[O-])cc1NC(=S)NC(NC(=O)C(c1ccccc1)c1ccccc1)C(Cl)(Cl)Cl (stereo not given) | -10 | 5 | 27* | 0 | 18 | -5
CCCN(C(=O)c1cccc(-n2cccc2)c1)c1c(N)n(Cc2ccccc2)c(=O)[nH]c1=O | -2 | 0 | -7 | 0 | 8 | 5
CC1(C)O[C@@H]2C[C@H]3[C@@H]4CCC5=CC(=O)C=C[C@]5(C)[C@@]4(F)[C@@H](O)C[C@]3(C)[C@]2(C(=O)CO)O1 | -13 | 2 | 46* | 1 | 6 | -15
Cc1ccc(-c2cc(C(=O)Nc3cnn(C45CC6CC(CC(C6)C4)C5)c3)no2)cc1 | 4 | 4 | 3 | 2 | -3 | 11
O=C(O)[C@@H]1CCCN1S(=O)(=O)c1cccc2cccnc12 | -5 | -1 | 1 | 3 | 8 | 4
COc1ccc(-c2csc(N(CCCN(C)C)C(=O)c3ccccc3C)n2)cc1 | -3 | 16 | 6 | -6 | 9 | -11
CCOc1ccc2c(c1)c(N=O)c(O)n2C | 20* | 0 | 3 | 0 | 3 | 7
COc1ccccc1NC(=O)Nc1nc(C(N)CC(C)C)cs1 (stereo not given) | 0 | 6 | 3 | 2 | 2 | -4
O=C(NCc1ccc(F)c(F)c1)c1cccc2c(-c3cccnc3)coc12 | -13 | 17 | 2 | 6 | 13 | -7
COCCN(CC(=O)NC1CCCCC1)C(=O)/C=C/C(=O)c1ccc(OC)cc1O | 10 | 2 | 18 | 3 | 12 | -5
CCN(CC)CCOC(=O)C(c1ccccc1)C1CCCCC1 (stereo not given) | -19 | 1 | 100* | -1 | 99* | -19
CN1CCN(CC#CC(C)(O)C2CC3C=CC2C3)CC1 (stereo not given) | -3 | 0 | 5 | -8 | -1 | 1
COCCCOc1cc(NCc2ccccc2)c2ncn(C(C)C)c2c1 | 7 | 0 | -13 | 2 | 1 | 12
CNc1sc(C(=O)c2ccc(F)cc2)c(N)c1-c1nc2ccccc2s1 | -5 | 3 | 32* | 0 | 19 | 15
Cc1ccc(C(=O)NCC(=O)NCC(=O)OCc2ccc(Oc3ccc([N+](=O)[O-])cc3)cc2)cc1 | -22 | 14 | 19 | 2 | 31* | -15
SMILES | CHRM5 PAM | CHRM4 agonist | M4 antag | M5 ag | CHRM5 antagonist | CHRM4 PAM
O=C(O)CC(SCC(=O)Nc1ccccc1)C(=O)O (stereo not given) | 6 | 0 | -12 | 1 | -2 | 22*
COc1ccc(CN(C(=O)CSc2nnc(-c3c[nH]c4ccccc34)o2)c2ccc(F)cc2)cc1OC | -26 | 19 | 41* | 5 | 21 | -12
Cn1nc(C(C)(C)C)c([N+](=O)[O-])c1C(=O)Nc1ccccc1 | -15 | 3 | -5 | 0 | 15 | 4
COc1cc(NCCCC(C)N)c2ncccc2c1 (stereo not given) | 22* | 2 | -2 | 0 | 5 | 3
CCOCCc1nnc(NC(=O)c2cc(OC)c(OC)cc2[N+](=O)[O-])s1 | 1 | 1 | 3 | 3 | 7 | 1
S=C1N(c2ccccc2)C(c2ccc(Br)cc2)N2CCCN12 (stereo not given) | -37 | -1 | 79* | -19 | 38* | -55
CC1CCCCC12NC(=O)N(CC(=O)Nc1ccccc1-c1ccccc1)C2=O (stereo not given) | -2 | 2 | 2 | 6 | 0 | 2
CC1CCN(c2c(NCC3CCC(C(=O)NC4CCCCCC4)CC3)c(=O)c2=O)CC1 (stereo not given) | 2 | 1 | 31* | 0 | -2 | 15
Nc1nc(N)c(N=O)c(Nc2ccc(Cl)c(Cl)c2)n1 | -1 | 19 | -12 | 52* | 2 | 21
COc1ccc(NC(=S)NNc2ccc([N+](=O)[O-])cc2S(=O)(=O)Nc2ccc(C)cc2C)cc1 | -22 | 8 | 3 | 0 | 34* | -5
Cc1ccccc1CN1C(=O)Nc2ccccc2C(=O)N1C(C)(C)C | 50* | 0 | -3 | -4 | -4 | 8
O=C1c2ccccc2-c2onc3ccc(NCc4ccco4)c1c23 | -10 | 10 | 16 | 16 | 22 | -7
Cc1cc(C)cc(NC(=O)CCn2ccnc2)c1 | 1 | 1 | -24 | -6 | 3 | 3
COc1ccc(N2C(=O)C(Cl)=C(Nc3ccc(OC)cc3OC)C2=O)cc1 | 19* | 0 | -4 | 4 | -1 | 4
CCN(CC)CC(O)CN1c2ccccc2Sc2ccccc21 (stereo not given) | -18 | 5 | 15 | -6 | 39* | -18
CN1/C(=C\C=C2/SC(=S)NC2=O)C(C)(C)c2ccccc21 | -28 | 65* | 44* | 51* | 58* | -29
CCN1C(=O)[C@H]2[C@H]3CN=C(SCC(=O)c4ccccc4)N3[C@@](CC)(C(=O)OC)[C@H]2C1=O | 0 | 2 | -1 | 0 | 5 | 4
COc1cc(NC(=O)C2=C(N3CCOCC3)/C(=C\c3ccc(N(C)C)cc3)CCC2)cc(OC)c1OC | 11 | 1 | 3 | 1 | -7 | 21*
CCCn1c(N)c(N(CCOC)C(=O)c2ccc(N(C)S(=O)(=O)c3ccc(C)cc3)cc2)c(=O)[nH]c1=O | -3 | 0 | -12 | 4 | 4 | 13
O=C(Cn1cnc2ccccc2c1=O)N1CCN(S(=O)(=O)c2ccc(F)cc2)CC1 | -2 | 1 | 7 | 1 | 4 | -3
